The values below come from ChEMBL document CHEMBL3351787, “Electrophilic warhead-based design of compounds preventing NLRP3 inflammasome-dependent pyroptosis” (J Med Chem, 2014).

Data set [1] is described as follows: Cytotoxicity against human HK2 cells assessed as cell viability after 72 hrs by MTT assay. The settings on record: read-out: TC50. The data set is classed as cell-based, HK-2. The gist of the method:
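MTT viability assay in human renal epithelial HK-2 cells. TC50 defined as molar concentration lowering HK-2 viability by 50%.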

A short description of data set [2]: cysteamine reactivity assessed as second-order reaction rate constant in PBS at pH 7.4 and […] by DTNB spectrophotometric assay.
Data set [3] is described as follows: Antipyroptotic activity in PMA-differentiated and LPS-primed human THP1 cells assessed as decrease in ATP-induced pyroptosis measured as LDH activity at 10 uM after 1 hrs by colorimetric assay. The data set is classed as functional. The settings on record: THP-1, 1 h.

As to `C=C(C(=O)OCC)C(O)c1ccccc1` (stereo unspecified), the CC50 at 72 h in data set [1] was 64.5 µM. For the same compound, the k2 in data set [2] amounted to 0.524 M⁻¹ s⁻¹. Besides, in data set [3], the inhibition at 10 µM stood at 45.8%.

As to `C=C(C(=O)NCCC)C(O)c1ccccc1Cl` (stereo unspecified), the CC50 at 72 h in data set [1] came out at 83.5 µM. The k2 in data set [2] was found to be 0.126 M⁻¹ s⁻¹. Besides, the inhibition at 10 µM in data set [3] came to 31.2%.

On to `C=C(C(=O)CC)C(O)c1ccccc1Cl` (stereo unspecified), for which the CC50 at 72 h in data set [1] worked out at 1.9 µM. Also, the k2 in data set [2] worked out at 7.16 M⁻¹ s⁻¹. Further, the inhibition at 10 µM in data set [3] amounted to 12.1%.

Regarding `CCOC(=O)C(C)C(O)c1ccccc1Cl` (stereo unspecified), the CC50 at 72 h in data set [1] was 75.5 µM. Besides, the inhibition at 10 µM in data set [3] was found to be 1.6%.

In the case of `C=C(C(=O)OCC)C(O)c1ccccc1Br` (stereo unspecified), the CC50 at 72 h in data set [1] was determined as 55.9 µM. For the same compound, in data set [3], the inhibition at 10 µM was 53.7%.

For the compound `C=C(C(=O)OCC)C(O)c1cccc(Cl)c1` (stereo unspecified), the CC50 at 72 h in data set [1] is 28.9 µM. Further, the inhibition at 10 µM in data set [3] turned out to be 44.8%.

For the compound `C=C(C(=O)OCC)C(O)c1ccc(Cl)cc1` (stereo unspecified), in data set [1], the CC50 at 72 h is 34.9 µM. The inhibition at 10 µM in data set [3] amounted to 50.5%.

Consider `CCOC(=O)/C(=C\c1ccccc1)C(O)c1ccccc1Cl` (stereo unspecified), for which, in data set [1], the CC50 at 72 h was > 100 µM. For the same compound, the k2 in data set [2] is 0.588 M⁻¹ s⁻¹. Besides, the inhibition at 10 µM in data set [3] came to 52.5%.

As for `CCOC(=O)/C(=C/I)C(O)c1ccccc1Cl` (stereo unspecified), the CC50 at 72 h in data set [1] turned out to be 6.4 µM. The inhibition at 10 µM in data set [3] came to 5.1%.

On to `C=C(C#N)C(O)c1ccccc1` (stereo unspecified), for which the CC50 at 72 h in data set [1] came out at 22.3 µM. Besides, the inhibition at 10 µM in data set [3] amounted to 54.1%.

Turning to `C=C(C(=O)OCC)C(OCCC(=O)OCC)c1ccccc1Cl` (stereo unspecified), the CC50 at 72 h in data set [1] was > 100 µM. In data set [3], the inhibition at 10 µM worked out at 58.3%.

Regarding `C=C(C#N)C(O)c1ccc(Cl)cc1Cl` (stereo unspecified), the CC50 at 72 h in data set [1] was found to be 36.4 µM. In addition, in data set [3], the inhibition at 10 µM was 14.1%.

As to `C=C(C(=O)OCC)C(O)c1ccc(Cl)cc1Cl` (stereo unspecified), in data set [1], the CC50 at 72 h worked out at 70.5 µM. The inhibition at 10 µM in data set [3] amounted to 72.4%.

Regarding `CCOC(=O)/C(=C/c1ccccc1)C(O)c1ccccc1Cl` (stereo unspecified), the CC50 at 72 h in data set [1] is > 100 µM. Moreover, in data set [3], the inhibition at 10 µM was 55.5%.

Take `C=C(C(=O)OCC)C(C)O` (stereo unspecified): the CC50 at 72 h in data set [1] is 22.5 µM. Besides, the inhibition at 10 µM in data set [3] was 59.6%.

Regarding `C=C(C#N)C(O)c1c(Cl)cccc1Cl` (stereo unspecified), the CC50 at 72 h in data set [1] amounted to 16.3 µM. Besides, the inhibition at 10 µM in data set [3] is 51.5%.

For `C=C(C(=O)OCC)C(O)c1ccccn1` (stereo unspecified), the CC50 at 72 h in data set [1] stood at 53.4 µM. The inhibition at 10 µM in data set [3] is 54.3%.

Take `C=C(C(=O)OCC)C(O)c1cc(Cl)cc(Cl)c1` (stereo unspecified): the CC50 at 72 h in data set [1] came to 18.8 µM. Further, in data set [3], the inhibition at 10 µM is 78.4%.

Regarding `C=C(C#N)C(O)c1ccccn1` (stereo unspecified), the CC50 at 72 h in data set [1] turned out to be 20.5 µM. Besides, in data set [3], the inhibition at 10 µM was 52.7%.

Regarding `C=C(C#N)C(O)c1ccccc1[N+](=O)[O-]` (stereo unspecified), the CC50 at 72 h in data set [1] was 3.6 µM. In addition, the inhibition at 10 µM in data set [3] is 97.9%.

Consider `C=C(C(=O)OCC)C(O)c1ccccc1C` (stereo unspecified), for which the CC50 at 72 h in data set [1] amounted to 56.7 µM. Also, the inhibition at 10 µM in data set [3] was 37.8%.

As to `CCOC(=O)/C(=C\I)C(O)c1ccccc1Cl` (stereo unspecified), the CC50 at 72 h in data set [1] stood at 5.9 µM. In data set [3], the inhibition at 10 µM came out at 17.6%.

Regarding `C=C(C#N)C(O)c1ccccc1F` (stereo unspecified), in data set [1], the CC50 at 72 h came to 12.9 µM. The inhibition at 10 µM in data set [3] was 30.5%.

Regarding `C=C(C#N)C(O)c1ccccc1Br` (stereo unspecified), the CC50 at 72 h in data set [1] was determined as 21.8 µM. For the same compound, in data set [3], the inhibition at 10 µM came out at 81.3%.

Regarding `C=C(C#N)C(O)c1cccc2ccccc12` (stereo unspecified), in data set [1], the CC50 at 72 h was determined as 10.1 µM. Besides, in data set [3], the inhibition at 10 µM was 53.5%.

For the compound `C=C(C(=O)OCC)C(O)c1ccccc1OC` (stereo unspecified), the CC50 at 72 h in data set [1] came to 45.8 µM. Further, the k2 in data set [2] came to 0.423 M⁻¹ s⁻¹. The inhibition at 10 µM in data set [3] is 26.8%.

Take `C=C(C(=O)OCC)C(O)C1CCCCC1` (stereo unspecified): the CC50 at 72 h in data set [1] is > 100 µM. In data set [3], the inhibition at 10 µM amounted to 64.3%.

As to `C=C(C(=O)OCC)C(O)c1c(Cl)cccc1Cl` (stereo unspecified), the CC50 at 72 h in data set [1] was 45.2 µM. The inhibition at 10 µM in data set [3] came out at 76.6%.

The inhibition is the relative decrease from the control value, in per cent.
